For 30 molecules, Activity and IC50 results are on record in ChEMBL document CHEMBL3102740, “Antcamphins A-L, ergostanoids from Antrodia camphorata” (J Nat Prod, 2014).

For data set [1], the system named is Hs68. Nature of the data set: Cytotoxicity against human HS68 cells at 25 to 200 uM after 48 hrs by SRB assay. The format is cell-based. Particulars: hs68, 48 h. The method, boiled down:
(§1)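 Cells exposed to each compound for 48 h; growth measured by sulforhodamine B staining. Compounds dissolved in DMSO, then diluted into growth medium. Cisplatin served as positive control. IC50 values derived from the SRB read-out.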

In data set [2] the test system is A549. As to the kind of experiment: Cytotoxicity against human A549 cells after 48 hrs by SRB assay. It counts as functional, cell-based. The following applies: A549, 48 h. The method, boiled down:
as §1
For orientation: In SRB staining, fixed cells bind dye roughly in proportion to their protein.

Data set [3] has as its system MDA-MB-231. As to the kind of experiment: Cytotoxicity against human MDA-MB-231 cells after 48 hrs by SRB assay. It counts as functional, cell-based. The following applies: MDA-MB-231, 48 h. The method, boiled down:
as §1

On to `C=C(CC[C@@H](C)[C@H]1CC[C@H]2C3=C(C(=O)C[C@]12C)[C@@]1(C)CC[C@@H](O)[C@](C)(O)[C@@H]1C[C@@H]3O)[C@@H](C)C(=O)O`, for which the Activity result in data set [1] was “Non-toxic”.
Turning to `C[C@@H]1[C@H](O)CC[C@]2(C)C3=C(C(=O)C[C@@H]12)[C@@H]1CC[C@H]([C@H](C)CCO)[C@@]1(C)[C@@H](O)C3=O`, in data set [1], the Activity result is reported as “Non-toxic”.
The IC50 is the concentration that inhibits the measured activity by half. Low values mean inhibition by little substance, high ones a need for much substance. `CC(=O)CC[C@@H](C)[C@H]1CC[C@H]2C3=C(C(=O)C[C@]12C)[C@@]1(C)CCC(=O)[C@@H](C)[C@@H]1CC3=O`: the Activity entry in data set [1] is on record as “Non-toxic”. The IC50 is 65.9 µM in data set [2] and 45.5 µM in data set [3].
As for `C/C(C=O)=C(/C)CC[C@@H](C)[C@H]1CC[C@H]2C3=C(C(=O)C[C@]12C)[C@@]1(C)CCC(=O)[C@@H](C)[C@@H]1CC3`, in data set [1], the Activity entry is on record as “Non-toxic”.
`C/C(C=O)=C(\C)CC[C@@H](C)[C@H]1CC[C@H]2C3=C(C(=O)C[C@]12C)[C@@]1(C)CCC(=O)[C@@H](C)[C@@H]1CC3`: the Activity result in data set [1] was “Non-toxic”.
On to `C=C(CC[C@@H](C)[C@H]1CC[C@H]2C3=C(C(=O)C[C@]12C)[C@@]1(C)CCC(=O)[C@](C)(O)[C@@H]1C[C@@H]3O)[C@H](C)C(=O)O`, for which, in data set [1], the Activity result was “Non-toxic”. Further, the IC50 in data set [2] amounted to 80.2 µM; in data set [3], 58.6 µM.
For `C=C(CC[C@@H](C)[C@H]1CC[C@H]2C3=C(C(=O)C[C@]12C)[C@@]1(C)CCC(=O)[C@](C)(O)[C@@H]1C[C@@H]3O)[C@@H](C)C(=O)O`, in that order: “Non-toxic”, 66.3 µM and 67.2 µM.
Turning to `C=C(CC[C@@H](C)[C@H]1CC[C@H]2C3=C(C(=O)C[C@]12C)[C@@]1(C)CCC(=O)[C@](C)(O)[C@@H]1C[C@@H]3O)[C@H](C)C(=O)OC`, in data set [1], the Activity entry was “Non-toxic”. For the same molecule, the IC50 in data set [2] was determined as 73.2 µM; in data set [3], 76.8 µM.
Take `C=C(CC[C@@H](C)[C@H]1CC[C@H]2C3=C(C(=O)C[C@]12C)[C@@]1(C)CCC(=O)[C@](C)(O)[C@@H]1C[C@@H]3O)[C@@H](C)C(=O)OC`: in data set [1], the Activity result was “Non-toxic”. The figures for the IC50 in data set [2] and in data set [3] were 93.2 µM and 71.5 µM, respectively.
On to `C=C(CC[C@@H](C)[C@H]1CC[C@H]2C3=C(C(=O)[C@H](O)[C@]12C)[C@@]1(C)CCC(=O)[C@@H](C)[C@@H]1CC3=O)[C@@H](C)C(=O)O`, for which the Activity result in data set [1] is “Non-toxic”.
Consider `C=C(CC[C@@H](C)[C@H]1CC[C@H]2C3=C(C(=O)[C@H](O)[C@]12C)[C@@]1(C)CCC(=O)[C@@H](C)[C@@H]1CC3=O)[C@H](C)C(=O)O`, for which the Activity entry in data set [1] was “Non-toxic”. The figures for the IC50 in data set [2] and in data set [3] were 84.4 µM and 71.3 µM, respectively.
In the case of `C=C(CC[C@@H](C)[C@H]1CC[C@H]2C3=C(C(=O)C[C@]12C)[C@@]1(C)CC[C@H](O)[C@@H](C)[C@@H]1C[C@@H]3O)[C@H](C)C(=O)O`, the Activity result in data set [1] is reported as “Non-toxic”.
Turning to `C=C(CC[C@@H](C)[C@H]1CC[C@H]2C3=C(C(=O)C[C@]12C)[C@@]1(C)CC[C@H](O)[C@@H](C)[C@@H]1C[C@@H]3O)[C@@H](C)C(=O)O`, in data set [1], the Activity entry was “Non-toxic”.
As for `C=C(CC[C@@H](C)[C@H]1CC[C@H]2C3=C(C(=O)[C@H](O)[C@]12C)[C@@]1(C)CC[C@@H](O)[C@@H](C)[C@@H]1CC3=O)[C@@H](C)C(=O)O`, the Activity entry in data set [1] is recorded as “Non-toxic”. Besides, the IC50 was 22 µM in data set [2] and 23.7 µM in data set [3].
In the case of `C=C(CC[C@@H](C)[C@H]1CC[C@H]2C3=C(C(=O)[C@H](O)[C@]12C)[C@@]1(C)CC[C@@H](O)[C@@H](C)[C@@H]1CC3=O)[C@H](C)C(=O)O`, the Activity result in data set [1] is recorded as “Non-toxic”. For the same molecule, the IC50 in data set [2] came out at 32.8 µM; in data set [3], 38.6 µM.
For the molecule `C=C(CC[C@@H](C)[C@H]1CC[C@H]2C3=C(C(=O)C[C@]12C)[C@@]1(C)CCC(=O)[C@@H](C)[C@@H]1CC3=O)[C@@H](C)C(=O)O`, the Activity result in data set [1] was “Non-toxic”. For the same molecule, the concentration for half-maximal inhibition (IC50) in data set [2] turned out to be 41.4 µM; in data set [3], 33.4 µM.
For `C=C(CC[C@@H](C)[C@H]1CC[C@H]2C3=C(C(=O)C[C@]12C)[C@@]1(C)CCC(=O)[C@@H](C)[C@@H]1C[C@@H]3O)[C@H](C)C(=O)O`, the Activity entry in data set [1] is recorded as “Non-toxic”. In addition, the half-inhibitory concentration (IC50) in data set [2] turned out to be 76.2 µM; in data set [3], 74.2 µM.
As for `C=C(CC[C@@H](C)[C@H]1CC[C@H]2C3=C(C(=O)C[C@]12C)[C@@]1(C)CCC(=O)[C@@H](C)[C@@H]1C[C@@H]3O)[C@@H](C)C(=O)O`, the Activity result in data set [1] was “Non-toxic”. Besides, the concentration for half-maximal inhibition (IC50) in data set [2] amounted to 33.1 µM; in data set [3] it was 25.1 µM.
Take `C=C(CC[C@@H](C)[C@H]1CC[C@H]2C3=C(C(=O)C[C@]12C)[C@@]1(C)CC[C@@H](O)[C@](C)(O)[C@@H]1C[C@@H]3O)[C@H](C)C(=O)O`: the Activity result in data set [1] is on record as “Non-toxic”.
As for `C=C(CC[C@@H](C)[C@H]1CC=C2C3=C(C(=O)C[C@@]21C)[C@@]1(C)CCC(=O)[C@@H](C)[C@@H]1C[C@@H]3O)C(C)C(=O)O` (some centres not stated), in data set [1], the Activity entry was “Non-toxic”. The IC50 in data set [2] was 40.6 µM; in data set [3] it was 31.6 µM.
`C=C(CC[C@@H](C(=O)O)[C@H]1C[C@H](O)[C@@]2(C)C3=CC[C@H]4C(C)(C)[C@@H](O)CC[C@]4(C)C3=CC[C@]12C)C(C)C`: the Activity entry in data set [1] is “Non-toxic”.
As for `C=C(CC[C@@H](C(=O)O)[C@H]1C[C@H](O)[C@@]2(C)C3=CC[C@H]4C(C)(C)C(=O)CC[C@]4(C)C3=CC[C@]12C)C(C)C`, the Activity entry in data set [1] was “Non-toxic”.
Still for that read-out and setting: next, `C=C(CC[C@@H](C(=O)O)[C@H]1C[C@H](OC(C)=O)[C@@]2(C)C3=CC[C@H]4C(C)(C)[C@@H](O)CC[C@]4(C)C3=CC[C@]12C)C(C)C`: “Non-toxic”.
`C=C(CC[C@@H](C)[C@H]1CC[C@H]2C3=C(C(=O)C[C@]12C)[C@@]1(C)CCC(=O)[C@@H](C)[C@@H]1CC3)C(C)C(=O)O` (some centres not stated) [ANTCIN A]: the Activity result in data set [1] is “Non-toxic”. Besides, the IC50 in data set [2] turned out to be 39.4 µM; in data set [3] it was 29.6 µM.
As to `C=C(CC[C@@H](C)[C@H]1CC[C@H]2C3=C(C(=O)C[C@]12C)[C@@]1(C)CCC(=O)[C@@H](C)[C@@H]1CC3=O)[C@H](C)C(=O)O` [ANTCIN B], in data set [1], the Activity entry is recorded as “Non-toxic”. For the same molecule, the IC50 in data set [2] came to 57.4 µM; in data set [3] it was 44 µM.
Regarding `C=C(CC[C@@H](C)[C@H]1CC[C@H]2C3=C(C(=O)[C@H](O)[C@]12C)[C@@]1(C)CC[C@@H](O)[C@@H](C)[C@@H]1C[C@@H]3O)C(C)C(=O)O` (some centres not stated) [CAMPHORATIN A], in data set [1], the Activity entry is “Non-toxic”. Moreover, the IC50 in data set [2] came to 92.1 µM; in data set [3], 93.5 µM.
As to `C=C(CC[C@@H](C)[C@H]1CC[C@H]2C3=C(C(=O)C[C@]12C)[C@@]1(C)CC[C@@H](O)[C@](C)(O)[C@@H]1CC3=O)C(C)C(=O)O` (some centres not stated) [CAMPHORATIN C], the Activity result in data set [1] is listed as “Non-toxic”. The results for the IC50 in data set [2] and in data set [3] were 48.8 µM and 62.8 µM, respectively.
Turning to `C=C(CC[C@@H](C(=O)O)[C@H]1CC[C@@]2(C)C3=CC[C@H]4C(C)(C)[C@@H](O)CC[C@]4(C)C3=CC[C@]12C)C(C)C` [DEHYDROEBURICOIC ACID], the Activity entry in data set [1] is reported as “Non-toxic”.
As to `C=C(CC[C@@H](C(=O)O)[C@H]1CC[C@@]2(C)C3=C(CC[C@]12C)[C@@]1(C)CC[C@H](O)C(C)(C)[C@@H]1CC3)C(C)C` [EBURICOIC ACID], the Activity result in data set [1] was “Non-toxic”.
Turning to `C=C(CC[C@@H](C(=O)O)[C@H]1C[C@H](O)[C@@]2(C)C3=C(CC[C@]12C)[C@@]1(C)CC[C@H](O)C(C)(C)[C@@H]1CC3)C(C)C` [SULFURENIC ACID], the Activity result in data set [1] is on record as “Non-toxic”.
